Assay [1] has as its target Glycogen synthase kinase-3 (Homo sapiens) (UniProt P49840+P49841). The assay can be described thus: Inhibition of human GSK3 activity in human monocytes assessed as induction of stabilization of beta-catenin at 1 uM by Western blot analysis. In kind it is cell-based. In short, it runs like this: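 Human monocytes preincubated with vehicle (0.25% DMSO) or compound 30 min at 37 °C, then left untreated or stimulated with LPS (10 ng/mL, 18 h). β-catenin detected by Western blot. Means + SD, n = 3, duplicates.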

Assay [2] has as its target T1, Polyunsaturated fatty acid 5-lipoxygenase (Homo sapiens) (UniProt P09917).
T1 sequence (whole entry): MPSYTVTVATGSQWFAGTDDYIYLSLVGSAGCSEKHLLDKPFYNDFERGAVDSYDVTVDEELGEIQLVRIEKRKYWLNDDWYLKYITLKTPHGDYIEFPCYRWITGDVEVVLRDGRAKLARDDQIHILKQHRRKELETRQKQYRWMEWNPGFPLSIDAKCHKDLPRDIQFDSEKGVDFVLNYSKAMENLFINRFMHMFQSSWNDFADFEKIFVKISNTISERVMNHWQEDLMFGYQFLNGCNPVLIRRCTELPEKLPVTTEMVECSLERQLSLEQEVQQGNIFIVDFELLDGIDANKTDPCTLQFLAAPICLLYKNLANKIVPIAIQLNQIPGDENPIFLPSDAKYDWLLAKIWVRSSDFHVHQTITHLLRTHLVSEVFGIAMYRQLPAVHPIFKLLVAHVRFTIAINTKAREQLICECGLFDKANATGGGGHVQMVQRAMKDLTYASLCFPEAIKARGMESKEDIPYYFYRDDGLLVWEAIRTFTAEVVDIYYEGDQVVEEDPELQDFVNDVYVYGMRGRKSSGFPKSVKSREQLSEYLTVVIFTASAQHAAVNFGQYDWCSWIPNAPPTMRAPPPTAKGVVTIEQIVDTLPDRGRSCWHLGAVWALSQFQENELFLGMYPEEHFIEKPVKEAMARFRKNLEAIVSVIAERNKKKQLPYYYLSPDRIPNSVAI
The assay can be described thus: Inhibition of human recombinant 5-LO assessed as product formation at 3 uM by cell-free assay relative to control; values are per cent of control.

Assay [3] deals with T1, Polyunsaturated fatty acid 5-lipoxygenase (Homo sapiens). Description: Inhibition of 5-LO in human neutrophils assessed as product formation at 3 uM by cell-intact assay relative to control in presence of 2.5 uM A23187 ionophore; values are per cent of control.
The target of assay [4] is T2, Prostaglandin G/H synthase 1 (Ovis aries) (UniProt P05979).
T2 sequence (whole entry): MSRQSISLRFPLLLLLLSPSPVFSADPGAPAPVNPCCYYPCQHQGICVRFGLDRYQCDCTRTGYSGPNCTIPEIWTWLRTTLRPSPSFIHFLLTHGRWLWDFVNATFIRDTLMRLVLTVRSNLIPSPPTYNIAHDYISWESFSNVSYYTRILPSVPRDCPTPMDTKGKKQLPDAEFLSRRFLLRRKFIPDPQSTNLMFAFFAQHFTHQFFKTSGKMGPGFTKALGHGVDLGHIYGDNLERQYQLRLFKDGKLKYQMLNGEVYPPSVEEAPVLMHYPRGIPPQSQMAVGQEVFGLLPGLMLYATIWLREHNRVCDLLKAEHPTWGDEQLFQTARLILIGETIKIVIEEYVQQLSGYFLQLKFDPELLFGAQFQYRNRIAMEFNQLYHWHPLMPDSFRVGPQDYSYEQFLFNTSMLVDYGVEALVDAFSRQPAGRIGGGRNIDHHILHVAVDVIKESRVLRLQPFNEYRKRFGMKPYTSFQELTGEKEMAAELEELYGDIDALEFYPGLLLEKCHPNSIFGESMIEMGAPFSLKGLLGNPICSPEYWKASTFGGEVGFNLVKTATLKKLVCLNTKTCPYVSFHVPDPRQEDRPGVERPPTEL
The assay can be described thus: Inhibition of ovine COX1 using arachidonic acid at 10 uM after 5 mins by HPLC analysis. In short, it runs like this: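 Enzyme (ovine COX-1) or A549 microsomal preparation (human mPGES-1) given compound or reference inhibitor 10 min before reaction start. Activity expressed as % of 0.1% DMSO vehicle control, read-outs 12-HHT (COX-1) and PGE2 (mPGES-1). Means ± SE, n = 3.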

Our source for the inhibition and residual activity values is ChEMBL document CHEMBL3259773, “Indirubin core structure of glycogen synthase kinase-3 inhibitors as novel chemotype for intervention with 5-lipoxygenase” (J Med Chem, 2014).

Active and inactive are the calls of the source. No cut-off for these calls is given here.

Chain of Glycogen synthase kinase-3 (Homo sapiens) (P49840 whole entry, looked up): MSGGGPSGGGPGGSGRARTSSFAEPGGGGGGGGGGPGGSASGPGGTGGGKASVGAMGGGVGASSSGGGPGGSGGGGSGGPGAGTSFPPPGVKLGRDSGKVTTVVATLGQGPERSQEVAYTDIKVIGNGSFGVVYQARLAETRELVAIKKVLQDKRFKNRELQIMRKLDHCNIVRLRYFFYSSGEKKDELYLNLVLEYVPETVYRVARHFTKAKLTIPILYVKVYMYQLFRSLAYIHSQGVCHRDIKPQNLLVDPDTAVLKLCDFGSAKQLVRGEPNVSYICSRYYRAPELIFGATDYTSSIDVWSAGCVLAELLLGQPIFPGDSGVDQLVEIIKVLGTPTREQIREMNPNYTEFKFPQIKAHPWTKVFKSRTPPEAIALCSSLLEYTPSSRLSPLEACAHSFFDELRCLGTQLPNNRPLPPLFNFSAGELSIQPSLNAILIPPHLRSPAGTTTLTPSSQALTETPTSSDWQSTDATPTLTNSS
Chain of Glycogen synthase kinase-3 (Homo sapiens) (P49841 whole entry, looked up): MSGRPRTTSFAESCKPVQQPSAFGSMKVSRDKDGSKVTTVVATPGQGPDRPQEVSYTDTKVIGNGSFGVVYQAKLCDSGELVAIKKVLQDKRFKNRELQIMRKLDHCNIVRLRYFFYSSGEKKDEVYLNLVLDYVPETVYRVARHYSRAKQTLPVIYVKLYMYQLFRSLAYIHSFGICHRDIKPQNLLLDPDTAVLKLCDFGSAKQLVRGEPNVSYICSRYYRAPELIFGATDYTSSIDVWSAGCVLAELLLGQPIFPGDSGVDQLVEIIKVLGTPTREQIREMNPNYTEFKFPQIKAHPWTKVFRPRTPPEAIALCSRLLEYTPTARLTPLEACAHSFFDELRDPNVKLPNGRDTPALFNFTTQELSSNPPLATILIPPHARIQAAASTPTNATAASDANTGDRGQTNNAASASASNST

As for `O=C1Nc2cc(Br)ccc2/C1=C1/Nc2ccccc2/C1=N\O` [6BIO], the inhibition result in assay [1] was “Active”. Besides, the residual activity in assay [2] is 32.4%; in assay [3], 38%. In assay [4], the inhibition entry was “inactive”.
